KCNK9 inh – KCNK9 potassium channel inhibitors, primary screen, HEK293 cells, thallium flux; FluxOR thallium flux fluorescence; stronger effect = lower value; hit rate 1.2% among 310,000; Potassium channel subfamily K member 9 (Homo sapiens), Q9NPC2; B-score at 10 µM;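 active = ratio B-score over 3 SD below the library mean, with starting fluorescence within 5 SD of its mean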;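 also: negative B-score means less thallium flux so channel inhibition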
hERG rescue – hERG rescue from dofetilide block, primary screen, cell-based, CHO-hERG, FluxOR thallium flux, dofetilide IC70. Voltage-gated inwardly rectifying potassium channel KCNH2 (Homo sapiens), Q12809. dofetilide IC70 present. activation (rescue from dofetilide block), less the hit threshold, % at 10 µM. hit rate 0.51% among 310,000. AID 1511, 2009;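 active = activation above the mean of controls blocked by dofetilide plus 5 SD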;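 also: thallium influx through hERG after potassium depolarization seen as dye fluorescence rise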
KCNQ1 inh – inhibitors of human KCNQ1 channel, primary screen, cell-based, thallium flux, high-throughput | B-score at 10 µM | CHO-K1 KCNQ1, FluxOR thallium flux fluorescence; stronger effect = higher value | hit rate 1.3% among 310,000 | Potassium voltage-gated channel subfamily KQT member 1 (Homo sapiens), P51787;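 active = compounds whose thallium flux B-score, printed positive for inhibition, exceeds three library SD while starting fluorescence stays within three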;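 also: channel opened by potassium depolarization with thallium stimulus after 20 min compound exposure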
KCNK3 inh – human KCNK3 channel inhibitors, primary screen, CHO cells, FluxOR thallium flux, B-score | Potassium channel subfamily K member 3 (Homo sapiens), O14649 | FluxOR fluorescence; stronger effect = lower value | B-score at 10 µM | hit rate 0.84% among 340,000 | AID 602410, 2012;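 active = B-score under library mean minus 4 SD, starting fluorescence ratio at most library mean plus 5 SD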;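 also: more negative B-score means stronger inhibition of thallium flux through KCNK3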
Target sequence (O14649 whole entry, looked up): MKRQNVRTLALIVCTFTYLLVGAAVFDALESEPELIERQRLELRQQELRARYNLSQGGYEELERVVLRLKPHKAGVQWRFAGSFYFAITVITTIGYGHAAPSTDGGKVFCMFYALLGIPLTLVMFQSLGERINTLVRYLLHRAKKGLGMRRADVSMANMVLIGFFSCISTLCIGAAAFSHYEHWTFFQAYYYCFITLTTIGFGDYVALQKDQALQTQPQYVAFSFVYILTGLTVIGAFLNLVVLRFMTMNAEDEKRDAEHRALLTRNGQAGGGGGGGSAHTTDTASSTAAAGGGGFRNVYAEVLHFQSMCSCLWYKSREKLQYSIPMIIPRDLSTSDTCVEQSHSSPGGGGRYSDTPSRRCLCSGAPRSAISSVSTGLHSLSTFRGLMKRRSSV
Kir21 block – inhibitors of mouse Kir2.1 inward-rectifier potassium channel. Inward rectifier potassium channel 2 (Mus musculus), P35561. HEK293-Kir2.1, FluxOR thallium flux fluorescence; stronger effect = lower value. B-score at 10 µM. hit rate 0.85% among 310,000. AID 1672, 2009;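 active = fluorescence ratio B-score at or below minus 3 SD of library scores, with starting-brightness B-score within 2 SD, cut at about -4.2 in these data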;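 also: channel flux triggered by added potassium and thallium sulfate stimulus; B-score of peak minus minimum fluorescence over baseline after thallium stimulus; more negative B-score means stronger Kir2.1 block with less thallium influx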
KCNQ1 act – potentiators or activators of KCNQ1 channel, primary screen, cell-based, thallium flux, high-throughput; Potassium voltage-gated channel subfamily KQT member 1 (Homo sapiens), P51787; hit rate 0.35% among 310,000; CHO-K1 KCNQ1, thallium flux FluxOR fluorescence; stronger effect = higher value; B-score at 10 µM;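 active = fluorescence ratio B-score, a plate-corrected score, at least three library SD, with initial intensity B-score within 5 SD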
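Assay system: stable KCNQ1 CHO-K1 line; medium: assay buffer, equal DMSO in all wells; timing: 90 min dye loading and 20 min compound exposure, both at room temperature; technique: kinetic FluxOR thallium fluorescence, 10-s 1-Hz baseline, 110-s post-stimulus read; read-out basis: B score of baseline-normalized fluorescence ratio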
KCNK9 block conf – KCNK9 potassium channel inhibitors, confirmation, HEK293 cells, thallium flux, duplicate. hit rate 43% among 4,900. FluxOR thallium flux fluorescence. AID 492992, 2010. shares compounds with KCNK9 inh. inhibition, % at 10 µM;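 active = thallium signal inhibited by more than 5 SD of the compound-free buffer control wells, on both duplicate plates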
Kir2-1 spec – mouse Kir2.1 channel inhibition, confirmation, selectivity assay for KCNK9 modulator project, cell-based, HEK293, thallium flux; hit rate 4% among 4,900; inhibition, % at 10 µM; Kir2.1 cells, FluxOR thallium flux fluorescence; shares compounds with KCNK9 inh;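 active = thallium signal drop more than 5 SD beyond the mean of the no-compound control wells, seen in both duplicate plates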;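 also: signal is fluorescence rise after thallium addition divided by baseline fluorescence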
HEK293 Tl ctr – thallium flux in non-induced HEK293 cells, confirmation, counter-screen for KCNK9 inhibitor project, cell-based, second counter screen, non-induced KCNK9-HEK293; inhibition, % at 10 µM; hit rate 40% among 4,900; AID 492997, 2010; FluxOR thallium flux; shares compounds with KCNK9 inh;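 active = thallium signal drop beyond 5 SD of the untreated control mean, on both duplicate plates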
Hits are given with their value; - = inactive; . = no result given. Sampled rows, rich in hits. Any-hit rate of the full collection: about 3.8%.

SMILES	KCNK9 inh	hERG rescue	KCNQ1 inh	KCNK3 inh	Kir21 block	KCNQ1 act	KCNK9 block conf	Kir2-1 spec	HEK293 Tl ctr
CCn1ccnc1CN1CCC(n2nccc2NC(=O)c2ccccc2OC)CC1	-	-	-	-	-	-	.	.	.
O=C(c1ccc(Cl)c(S(=O)(=O)N2CCCCCC2)c1)N1CCCCC1	-	-	-	-	-	-	.	.	.
CCN(CC)c1ccc(NS(=O)(=O)c2ccc(OC)cc2)cc1	-	-	-	-	-	-	.	.	.
CC(C)(C)CC(C)(C)NC(=S)NC1CCN(Cc2ccccc2)CC1	-	-	-	-	-	-	.	.	.
COc1ccc(OC)c(Nc2ncnc3sccc23)c1	-	-	-	-	-	-	.	.	.
COc1cccc(N=Nc2ccc(O)c3ncccc23)c1	-	16	-	-	-	-	-	-	-
CC(=O)N1CCCC(C(=O)c2ccc3c4c(cccc24)CC3)C1 (centres undefined)	-	-	-	-	-	-	-	-	-
COCCOC(=O)C1=C(C)NC(=O)N(C(C)=O)C1c1ccc(Cl)cc1 (centres undefined)	-	-	-	-	-	-	.	.	.
Cc1nc(S/C(=C/c2ccc(OCc3ccc(C(=O)O)cc3)cc2)C(=O)O)n[nH]1	-	-	-	-	-	-	.	.	.
O=C(Nc1cc(Sc2ccccn2)cc([N+](=O)[O-])c1)c1ccc(Cl)cc1	-	-	-	-	-	-	.	.	.
COc1ccc(-n2nc(C(=O)NCC(=O)N3CCC(C)CC3)c3ccccc3c2=O)cc1Cl	-	-	-	-	-	-	-	-	-
CCn1c(SC)nnc1-c1sc2cc(Cl)ccc2c1Cl	-11.1	-	-	-	-	-	59.5%	-	36.5%
COc1cccc(CN(C)C(=O)c2cc(COc3c(F)cccc3F)on2)c1	-	-	-	-	-	-	-	-	-
CCOC(=O)c1c(NC(=O)c2ccco2)sc2c1CCCCC2	-	-	-	-	-	-	.	.	.
CC1Cc2ccccc2N1C(=O)CO/N=C/c1ccccc1OC(F)F (centres undefined)	-	-	-	-	-	-	-	-	-
CC(=O)Oc1c(C(C)C)cc(N(C(C)=O)c2ccccc2)cc1C(C)C	-	-	-	-	-	-	.	.	.
CCOC(=O)C1=C(C)N=c2s/c(=C\c3ccc(OCC(=O)O)cc3)c(=O)n2C1c1ccccc1 (centres undefined)	-	-	-	-	-	-	-	-	-
Cc1ccccc1C(=O)NC1CC2CCCC(C1)N2Cc1ccccc1 (centres undefined)	-	-	-	-	-	-	-	-	-
C/C(=N\NC(=O)c1nnn(-c2nonc2N)c1-c1ccccc1)c1ccco1	-	-	-	-	-	-	.	.	.
Cc1ccc2oc(C(=O)N(C)Cc3ccc(C)o3)c(C)c2c1	-	-	-	-	-	-	-	-	25%
CCCC1CCC(=C(C#N)C(N)=O)CC1 (centres undefined)	-8.8	-	-	-	-	-	-	-	-
CC(C)N(Cc1ccccc1)C(=O)CCc1ccccc1	-	-	-	-	-	-	-	-	-
COc1ccc(N2CCN(C3CCCCC3NS(=O)(=O)c3ccc(Cl)cc3)CC2)cc1 (centres undefined)	-	-	-	-	-	-	-	-	-
Cc1ccc(S(=O)(=O)/N=C(/Nc2c(C)cccc2C)c2ccccc2)cc1	.	.	.	-	.	.	.	.	.

Compound activity deposited in PubChem BioAssay by Johns Hopkins Ion Channel Center.
